For data set [1], the target named is T1, C-X-C chemokine receptor type 4 (Homo sapiens, UniProt P61073). The data set is described as follows: Agonist activity against CXCR4 expressed in U87.CD.CXCR4 cells assessed as stimulation of calcium signaling incubated for 10 mins by FLIPR. Type of data set: functional, cell-based. In outline: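 U87.CD4 cells stably carrying CXCR4 or CCR5, trypsinized and seeded at 2 × 10⁴ cells/well on 0.2% gelatin the day before. Loaded with Fluo-3 AM (4 μM, 45 min, 37 °C), washed, then exposed to test agents alone at varied concentrations in assay buffer for 10 min at 37 °C. Cytosolic Ca²⁺ rise monitored over time by FLIPR to detect any agonist-triggered signal.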

The target of data set [2] is T2, C-C chemokine receptor type 5 (Homo sapiens, UniProt P51681). In words: Antagonist activity against CCR5 expressed in U87.CD4.CCR5 cells assessed as inhibition of CCL3L1-induced calcium signaling incubated for 10 mins by FLIPR. Type of data set: functional, cell-based. The method, boiled down:
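U87.CD4.CCR5 cells seeded at 2 × 10⁴/well on 0.2% gelatin the day before, loaded with 4 μM Fluo-3 AM for 45 min at 37 °C, washed, then preincubated with compounds at varied concentrations in assay buffer for 10 min at 37 °C. Stimulated with 10 ng/mL LD78β (CCL3L1); Ca²⁺ flux recorded by FLIPR.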

The nature of data set [3]: Cytotoxicity against human PBMC cells by MTT assay. The class given is cell-based. Background: Formazan colour is commonly taken as a measure of viable cells.
In data set [4] the test system is Human immunodeficiency virus 1. The data set is described as follows: Antiviral activity against X4 HIV1 NL4.3 infected in human PBMC assessed as inhibition of viral replication pre-incubated for 30 mins measured 5 days post infection by MTT assay. The class given is functional, organism-based. To be noted: Human immunodeficiency virus 1, NL4.3. The method, boiled down: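 Human PBMC infected with HIV-1 NL4.3. IC₅₀ is the concentration inhibiting viral replication by 50%, averaged over two independent experiments. Cytotoxicity (CC₅₀, 50% loss of PBMC viability) evaluated in the same assay.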

Data set [5] is described as follows: Cytotoxicity against human MT4 cells by MTT assay. Type of data set: cell-based.
For data set [6], the system named is Human immunodeficiency virus 1. In words: Antiviral activity against X4 HIV1 NL4.3 infected in human MT4 cells assessed as inhibition of viral replication pre-incubated for 30 mins […]. Type of data set: functional, organism-based. The following applies: Human immunodeficiency virus 1, NL4.3, MT4.
Data set [7] concerns the target T1, C-X-C chemokine receptor type 4. The data set is described as follows: Antagonist activity against CXCR4 expressed in U87.CD.CXCR4 cells assessed as inhibition of CXCL12-induced calcium signaling incubated for 10 mins by FLIPR. The class given is functional, cell-based. The method, boiled down:
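U87.CD4.CXCR4 cells seeded at 2 × 10⁴/well on 0.2% gelatin the day before, loaded with 4 μM Fluo-3 AM for 45 min at 37 °C, washed, then preincubated with compounds at varied concentrations in assay buffer for 10 min at 37 °C. Challenged with 25 ng/mL CXCL12; Ca²⁺ flux followed over time by FLIPR.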

For data set [8] the target is unchanged. The data set is described as follows: Inhibition of CXCL-12'AF647 binding to CXCR4 in human SUPT1 cells incubated for 15 mins by FACS. The class given is cell-based. In outline:
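SupT1 cells (high CXCR4) washed, then incubated 15 min at room temperature with compounds at varied concentrations in HBSS containing 20 mM HEPES and 0.2% BSA, pH 7.4. CXCL12-AF647 added at 25 ng/mL final for 30 min at room temperature. Cells washed, fixed in 1% paraformaldehyde, and read by flow cytometry on FL4.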
In general terms: A flow cytometer gives signals particle by particle.

For data set [9] the target is unchanged. The data set is described as follows: Inhibition of anti-CXCR4 mAbs clone 1D9 binding to CXCR4 in human SUPT1 cells incubated for 30 mins by FACS.
Data set [10] shares this target. In words: Inhibition of anti-CXCR4 mAbs clone 173 binding to CXCR4 in human SUPT1 cells incubated for 30 mins by FACS.
Data set [11] shares this target. In words: Inhibition of anti-CXCR4 mAbs clone 12G5 binding to CXCR4 in human SUPT1 cells incubated for 30 mins by FACS.
The target of data set [12] is T2, C-C chemokine receptor type 5. The data set is described as follows: Agonist activity against CCR5 expressed in U87.CD4.CCR5 cells assessed as stimulation of calcium signaling incubated for 10 mins by FLIPR.
Data set [13] has the same target. The data set is described as follows: Antagonist activity against CCR5 expressed in U87.CD4.CCR5 cells assessed as inhibition of CCL3L1-induced calcium signaling incubated for 10 mins by FLIPR.

Active and inactive are the calls of the source. No cut-off for these calls is given here.

T1 sequence (P61073 whole entry): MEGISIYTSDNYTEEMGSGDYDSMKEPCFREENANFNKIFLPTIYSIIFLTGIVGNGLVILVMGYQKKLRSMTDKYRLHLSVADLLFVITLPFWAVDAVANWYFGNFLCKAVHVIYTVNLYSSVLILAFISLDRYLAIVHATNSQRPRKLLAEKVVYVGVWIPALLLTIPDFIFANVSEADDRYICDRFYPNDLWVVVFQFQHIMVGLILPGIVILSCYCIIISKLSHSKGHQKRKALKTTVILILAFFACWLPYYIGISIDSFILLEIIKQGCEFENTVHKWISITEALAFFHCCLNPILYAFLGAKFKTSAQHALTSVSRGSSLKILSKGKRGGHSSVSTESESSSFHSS
T2 sequence (P51681 whole entry, looked up): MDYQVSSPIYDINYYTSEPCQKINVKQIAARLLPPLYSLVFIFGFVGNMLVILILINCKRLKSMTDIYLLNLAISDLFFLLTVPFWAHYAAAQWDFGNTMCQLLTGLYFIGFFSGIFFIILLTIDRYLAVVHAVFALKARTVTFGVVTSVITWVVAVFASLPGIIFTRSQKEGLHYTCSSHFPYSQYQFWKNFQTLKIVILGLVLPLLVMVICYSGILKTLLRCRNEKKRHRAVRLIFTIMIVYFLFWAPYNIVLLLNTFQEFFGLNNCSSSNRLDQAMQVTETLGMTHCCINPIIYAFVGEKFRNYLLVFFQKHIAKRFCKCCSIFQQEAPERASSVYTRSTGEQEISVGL

As to `Cc1cn(CCC[n+]2ccc(-c3cc[n+](Cc4cc(C[n+]5ccc(-c6cc[n+](CCCn7cc(C)c(=O)[nH]c7=O)cc6)cc5)cc(-[n+]5ccc(-c6cc[n+](-c7cc(C[n+]8ccc(-c9cc[n+](CCCn%10cc(C)c(=O)[nH]c%10=O)cc9)cc8)cc(C[n+]8ccc(-c9cc[n+](CCCn%10cc(C)c(=O)[nH]c%10=O)cc9)cc8)c7)cc6)cc5)c4)cc3)cc2)c(=O)[nH]c1=O.F[P-](F)(F)(F)(F)F.F[P-](F)(F)(F)(F)F.F[P-](F)(F)(F)(F)F.F[P-](F)(F)(F)(F)F.F[P-](F)(F)(F)(F)F.F[P-](F)(F)(F)(F)F.F[P-](F)(F)(F)(F)F.F[P-](F)(F)(F)(F)F.F[P-](F)(F)(F)(F)F.F[P-](F)(F)(F)(F)F`, the result in data set [1] and in [12] was inactive. In addition, the IC50 (as a rule, the point on the concentration scale where inhibition reaches its midpoint) in data set [2] was over 32200 nM; in data set [4], 4.62 µg/mL; in [6], 2.4 µg/mL; in data set [7], 21000 nM; in data set [8] it was 3400 nM; in [9], 3080 nM. The half-maximal inhibitory concentration (IC50) is 660 nM in data set [10] and 724 nM in data set [11]. In addition, the CC50 in [3] and in data set [5] was over 100 µg/mL throughout. Further, the inhibition entry in data set [7], in data set [9], in [10], in data set [11] and in [13] was “Dose-dependent effect” in each case.

Regarding `CC[n+]1ccc(-c2cc[n+](Cc3cc(C[n+]4ccc(-c5cc[n+](CC)cc5)cc4)cc(C[n+]4ccc(-c5cc[n+](Cc6cc(C[n+]7ccc(-c8cc[n+](Cc9cc(C[n+]%10ccc(-c%11cc[n+](CC)cc%11)cc%10)cc(C[n+]%10ccc(-c%11cc[n+](CC)cc%11)cc%10)c9)cc8)cc7)cc(C[n+]7ccc(-c8cc[n+](Cc9cc(C[n+]%10ccc(-c%11cc[n+](CC)cc%11)cc%10)cc(C[n+]%10ccc(-c%11cc[n+](CC)cc%11)cc%10)c9)cc8)cc7)c6)cc5)cc4)c3)cc2)cc1.F[P-](F)(F)(F)(F)F.F[P-](F)(F)(F)(F)F.F[P-](F)(F)(F)(F)F.F[P-](F)(F)(F)(F)F.F[P-](F)(F)(F)(F)F.F[P-](F)(F)(F)(F)F.F[P-](F)(F)(F)(F)F.F[P-](F)(F)(F)(F)F.F[P-](F)(F)(F)(F)F.F[P-](F)(F)(F)(F)F.F[P-](F)(F)(F)(F)F.F[P-](F)(F)(F)(F)F.F[P-](F)(F)(F)(F)F.F[P-](F)(F)(F)(F)F.F[P-](F)(F)(F)(F)F.F[P-](F)(F)(F)(F)F.F[P-](F)(F)(F)(F)F.F[P-](F)(F)(F)(F)F`, the result in data set [1] and in data set [12] was inactive. Besides, the IC50 is 4860 nM in data set [2]; 0.34 µg/mL in [4]; 0.8 µg/mL in [6]; 294 nM in [7]; 309 nM in data set [8]; 464 nM in [9]. The 50% inhibitory concentration (IC50) was 378 nM in data set [10] and 260 nM in data set [11]. Also, the figures for the CC50 in data set [3] and in [5] were 20 µg/mL and 11 µg/mL, respectively. Also, the inhibition result in [7], in data set [9], in data set [10], in data set [11] and in [13] was “Dose-dependent effect” throughout.

For the compound `CC[n+]1ccc(-c2cc[n+](Cc3cc(C[n+]4ccc(-c5cc[n+](CC)cc5)cc4)cc(-[n+]4ccc(-c5cc[n+](-c6cc(C[n+]7ccc(-c8cc[n+](CC)cc8)cc7)cc(C[n+]7ccc(-c8cc[n+](CC)cc8)cc7)c6)cc5)cc4)c3)cc2)cc1.F[P-](F)(F)(F)(F)F.F[P-](F)(F)(F)(F)F.F[P-](F)(F)(F)(F)F.F[P-](F)(F)(F)(F)F.F[P-](F)(F)(F)(F)F.F[P-](F)(F)(F)(F)F.F[P-](F)(F)(F)(F)F.F[P-](F)(F)(F)(F)F.F[P-](F)(F)(F)(F)F.F[P-](F)(F)(F)(F)F`, the outcome in data set [1] and in [12] was inactive. Moreover, the IC50 in [2] was over 39200 nM; in [4], 5.6 µg/mL; in data set [6], 1.1 µg/mL; in data set [7] it was 24000 nM; in data set [8], 5800 nM; in [9] it was 3360 nM. Also, the IC50 in [10] was 544 nM; in data set [11], 768 nM. The CC50 in data set [3] and in [5] was over 100 µg/mL throughout. For the same compound, the inhibition result in data set [7], in data set [9], in data set [10], in data set [11] and in data set [13] was “Dose-dependent effect” throughout.

(Values after ChEMBL document CHEMBL2177043, “HIV-1 X4 activities of polycationic "viologen" based dendrimers by interaction with the chemokine receptor CXCR4: study of structure-activity relationship” (J Med Chem, 2012).)
